Measurements of several laboratories.
Lines come from different studies, so protocols differ.
Target: 5-hydroxytryptamine receptor 1A (HTR1A, Homo sapiens, UniProt P08908)
One construct used (P08908 1-422): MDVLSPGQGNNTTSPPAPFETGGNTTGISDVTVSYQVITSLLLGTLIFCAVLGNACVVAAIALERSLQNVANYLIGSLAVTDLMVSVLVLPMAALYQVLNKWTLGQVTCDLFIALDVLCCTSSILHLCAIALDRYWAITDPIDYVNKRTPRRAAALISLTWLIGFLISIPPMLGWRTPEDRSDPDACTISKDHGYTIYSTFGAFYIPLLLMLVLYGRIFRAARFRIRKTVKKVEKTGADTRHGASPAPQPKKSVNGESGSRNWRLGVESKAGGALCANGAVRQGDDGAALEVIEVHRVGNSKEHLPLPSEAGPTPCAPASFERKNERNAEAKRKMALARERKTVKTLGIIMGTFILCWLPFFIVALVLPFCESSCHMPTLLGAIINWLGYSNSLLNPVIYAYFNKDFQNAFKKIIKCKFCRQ

Compound | test | endpoint | value
CN(C)CCc1c[nH]c2cccc(O)c12 | ligand displacement, radioligand | Ki | 84 nM
COCCCN1CCN(c2ccccc2OC)CC1 | cell-free assay | Ki | 110 nM
CN1C[C@@H](CO)C=C2c3cccc4[nH]cc(c34)C[C@H]21 | ligand displacement, radioligand | IC50 | 2.3 nM
CCCCCNC(=N)N/N=C/c1c[nH]c2ccc(OC)cc12 | ligand displacement, radioligand | IC50 | 143 nM
C[C@H](N)Cn1ncc2ccc3c(c21)CCCO3 | cell-free assay, radioligand | Ki | 294 nM
NCCc1c[nH]c2cccc(O)c12 | ligand displacement, radioligand | Ki | 44 nM
CC(CCc1ccccc1)NC(C)C(O)c1ccc(O)cc1 (stereo not drawn) | calcium signal, antagonist | IC50 | 11800 nM
NCCc1c[nH]c2cc(F)ccc12 | ligand displacement, radioligand | Ki | 267 nM
CC[C@@H](CO)NC(=O)[C@@H]1C=C2c3cccc4c3c(cn4C)C[C@H]2N(C)C1 | cell-free assay | Ki | 70 nM
